The record followed here is ChEMBL document CHEMBL3286348, “Undecaprenyl diphosphate synthase inhibitors: antibacterial drug leads” (J Med Chem, 2014).

pIC50: −log10 of the molar value. Converted amounts (≈) assume the structure as drawn.

The nature of experiment [1]: Inhibition of Staphylococcus aureus UPPS-mediated condensation of FPP with IPP by spectrophotometric analysis. In outline:
(§1)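 Continuous spectrophotometric assay of FPP + IPP condensation by purified recombinant UPPS (EcUPPS or SaUPPS): 350 μM IPP, 35 μM FPP, 400 μM MESG to follow PPi release, 20 mM Tris·HCl pH 7.5, 0.01% v/v Triton X-100, 1 mM MgCl2.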

Experiment [2] in a line: Inhibition of Escherichia coli UPPS-mediated condensation of FPP with IPP by spectrophotometric analysis. The method in brief: as §1
A further experiment deals with Saccharomyces cerevisiae. Briefly: Toxicity in Saccharomyces cerevisiae ATCC 208352 after 36 hrs by broth dilution method. The format is organism-based. To be noted: ATCC 208352, 36 h. The method in brief:
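Yeast growth inhibition run in YPD medium: inoculum prepared by 50-fold dilution, growth to OD600 ∼0.4, then 500-fold dilution. Compound serially diluted from 0.5 mM; plates held 36 h at 37 °C; absorbance at 570 nm. IC50 by nonlinear regression, mean of two independent experiments.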

Experiment [3] deals with Bacillus subtilis. Briefly: Antibacterial activity against Bacillus subtilis subsp. subtilis ATCC 6051 after 12 to 16 hrs by broth dilution method. Format: functional, organism-based. In outline:
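Microbroth dilution: 16 h LB culture diluted 50-fold, grown to OD600 ∼0.4, diluted 500-fold into LB and plated. Compound serially diluted from 0.5 mM; incubation 12–16 h at 37 °C; growth read as absorbance at 570 nm. IC50 by nonlinear regression, averaged over two independent experiments.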

For experiment [4], the system named is Escherichia coli. Briefly: Antibacterial activity against Escherichia coli ATCC 29425 after 3 hrs by MTT assay. Format: functional, organism-based. Conditions: ATCC 29425, 3 h. In outline: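 Overnight (16 h) culture diluted 50-fold into LB, grown to OD600 ∼0.4, then diluted 500-fold and plated. Compound 2-fold serial dilutions from 0.3 mM; 3 h at 37 °C to mid-exponential phase. Viability read by MTT (2–4 h, then detergent 2 h at 23 °C in dark), absorbance 570 nm. IC50 by nonlinear regression, mean of two independent experiments.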

Experiment [5] deals with Enterococcus faecalis. Description: Antibacterial activity against vancomycin-resistant Enterococcus faecalis U503 after 16 hrs by microbroth dilution method. The format is functional. Conditions: U503, 16 h. The method in brief:
(§2)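 Stationary-phase cultures grown in brain–heart infusion medium at 37 °C, adjusted to OD600 0.016 in BHI, then plated. 2-fold dilutions from 0.25 to 64 μg mL–1 with DMSO as vehicle control. Kanamycin (1–32 μg mL–1) was the control for L. monocytogenes and gentamycin (1–64 μg mL–1) for S. aureus and E. faecalis. Incubated covered at 37 °C for 16 h with shaking. MIC was the concentration giving at least 99% growth suppression by turbidity.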

For experiment [6], the system named is Enterococcus faecalis. Briefly: Antibacterial activity against vancomycin-resistant Enterococcus faecalis U503 after 16 hrs by microbroth dilution method in presence of vancomycin. Format: functional. Conditions: U503, 16 h.
In the next experiment the test system is Listeria monocytogenes. Briefly: Antibacterial activity against Listeria monocytogenes 4b F2365 after 16 hrs by microbroth dilution method. Format: functional. To be noted: 4b F2365, 16 h. The method in brief:
as §2

In a further experiment the test system is Pseudomonas putida. Briefly: Antibacterial activity against Pseudomonas putida after 16 hrs by microbroth dilution method. The format is functional. In outline:
(§3)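 Stationary-phase cultures grown in LB broth at 37 °C, adjusted to OD600 0.016 in LB, then added to 96-well plates. 2-fold dilutions from 0.25 to 64 μg mL–1, with kanamycin (1–32 μg mL–1) and DMSO as controls. Incubated covered at 37 °C for 16 h with shaking. MIC taken as the lowest concentration suppressing at least 99% of growth, judged by turbidity.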

The subject of experiment [7] is Bacillus anthracis. Description: Antibacterial activity against Bacillus anthracis Sterne after 16 hrs by microbroth dilution method. Format: functional.
A further experiment has as its system Staphylococcus aureus. Briefly: Antibacterial activity against methicillin-resistant Staphylococcus aureus USA300 after 16 hrs by microbroth dilution method. The format is functional. To be noted: USA300, 16 h. In outline:
as §2

Experiment [8] relates to Bacillus anthracis. Briefly: Antibacterial activity against Bacillus anthracis Sterne after 16 hrs by microbroth dilution method in presence of ampicillin. Format: functional.
In experiment [9] the test system is Escherichia coli. Description: Antibacterial activity against Escherichia coli MC4100 after 16 hrs by microbroth dilution method. The format is functional. Conditions: MC4100, 16 h. In outline: as §3
In experiment [10] the test system is Bacillus subtilis. Briefly: Antibacterial activity against Bacillus subtilis 168 after 16 hrs by microbroth dilution method. To be noted: subsp. subtilis str. 168, 16 h. The format is functional. The method in brief:
as §3

As to `CN1C(=O)/C(=C/c2ccc(-c3cc(Cl)ccc3Cl)o2)SC1=S`, the negative-log IC50 (pIC50) (in [1]; in experiment [2]; in the experiment on Saccharomyces cerevisiae; in the experiment on Bacillus subtilis [3]; in the experiment on Escherichia coli [4]) was less than 3.70 each time.

For the compound `Cc1cc(Cl)ccc1-c1ccc(/C=C2\SC(=S)N(CC(=O)O)C2=O)o1`, the MIC against Enterococcus faecalis [5] is 1 µg/mL (≈ 2.54 µM); with Enterococcus faecalis [6], 1.78 µg/mL; in the experiment on Listeria monocytogenes, 4 µg/mL (≈ 10.2 µM); in the experiment with Pseudomonas putida, greater than 64 µg/mL; in the experiment with Bacillus anthracis [7], 1 µg/mL (≈ 2.54 µM); in the experiment on Staphylococcus aureus, 8 µg/mL (≈ 20.3 µM). Also, the figures for the MIC with Bacillus anthracis [8] and in the experiment on Escherichia coli [9] were 1.24 µg/mL and greater than 64 µg/mL, respectively. For the same compound, the pIC50 in [2] is 3.59; in the experiment with Saccharomyces cerevisiae, less than 3.70; in the experiment with Bacillus subtilis [3], 5.54; in the experiment on Escherichia coli [4], less than 3.70.

`CCOc1cccc(/C=C2\SC(=S)N(Cc3ccco3)C2=O)c1O`: the pIC50 was less than 4.00 in [1]; less than 4.00 in experiment [2]; less than 3.70 in the experiment with Saccharomyces cerevisiae; less than 3.70 in the experiment on Bacillus subtilis [3]; less than 3.70 in the experiment with Escherichia coli [4].

Regarding `O=C(O)CCCCCN1C(=O)/C(=C/c2ccc(-c3cc(Cl)ccc3Cl)o2)SC1=S`, the pIC50 was 5.42 in [1]; less than 4.00 in [2]; less than 3.70 in the experiment with Saccharomyces cerevisiae; 5.25 with Bacillus subtilis [3]; less than 3.70 with Escherichia coli [4].

For `Cc1ccc(-c2ccc(/C=C3\SC(=S)N(CCCC(=O)O)C3=O)o2)c([N+](=O)[O-])c1`, the pIC50 in [1] is 5.24; in experiment [2] it was less than 4.00; in the experiment with Saccharomyces cerevisiae, less than 3.70; with Bacillus subtilis [3], 5.49; with Escherichia coli [4] it was less than 3.70.

On to `O=C(O)CCN1C(=O)/C(=C/c2ccc(-c3ccc(Cl)cc3Cl)o2)SC1=S`, for which the pIC50 in [1] is 5.62; in experiment [2], 5.68; with Saccharomyces cerevisiae it was 3.74; in the experiment on Bacillus subtilis [3], 6.37; with Escherichia coli [4], less than 3.70. Besides, the MIC in the experiment on Bacillus subtilis [10] was 0.125 µg/mL (≈ 0.292 µM); in the experiment with Enterococcus faecalis [5], 4 µg/mL (≈ 9.34 µM); in the experiment on Listeria monocytogenes it was 0.125 µg/mL (≈ 0.292 µM); against Pseudomonas putida it was greater than 64 µg/mL; in the experiment on Bacillus anthracis [7], 0.25 µg/mL (≈ 0.584 µM); with Staphylococcus aureus it was 4 µg/mL (≈ 9.34 µM). In the experiment with Escherichia coli [9], this compound returned an MIC greater than 64 µg/mL.

As for `CCOc1cc(/C=C2\SC(=S)N(c3cccc(F)c3)C2=O)ccc1OC(=O)c1cccs1`, the pIC50 (in experiment [1]; in [2]; with Saccharomyces cerevisiae; in the experiment on Bacillus subtilis [3]; in the experiment with Escherichia coli [4]) was less than 3.70 throughout.

In the case of `CCN1C(=O)/C(=C/c2ccc(OCC(=O)O)cc2)SC1=S`, the pIC50 in [1] is less than 4.00; in experiment [2], less than 4.00; in the experiment on Saccharomyces cerevisiae, less than 3.70; in the experiment on Bacillus subtilis [3], less than 3.70; in the experiment on Escherichia coli [4], less than 3.70.

As to `CN(C)c1ccc(/C=C2\SC(=S)N(Cc3ccco3)C2=O)cc1`, the pIC50 was less than 4.00 in experiment [1]; less than 4.00 in [2]; less than 3.70 with Saccharomyces cerevisiae; less than 3.70 in the experiment with Bacillus subtilis [3]; less than 3.70 with Escherichia coli [4].

As to `O=C1/C(=C/c2ccc(Cl)cc2Cl)SC(=S)N1Cc1ccco1`, the pIC50 was less than 4.00 in [1]; less than 4.00 in experiment [2]; less than 3.70 with Saccharomyces cerevisiae; less than 3.70 with Bacillus subtilis [3]; less than 3.70 with Escherichia coli [4].

Consider `O=C(O)c1ccc(N2C(=O)/C(=C/c3ccc(Br)cc3)SC2=S)cc1`, for which the negative-log IC50 (pIC50) in experiment [1] was 3.77; in experiment [2], less than 3.70; in the experiment with Saccharomyces cerevisiae, less than 3.70; in the experiment on Bacillus subtilis [3], less than 3.70; with Escherichia coli [4] it was less than 3.70.

Consider `COc1cccc(/C=C2\SC(=S)N(Cc3ccco3)C2=O)c1OC`, for which the negative logarithm of the IC50 (pIC50) in experiment [1] is less than 4.00; in [2] it was less than 4.00; in the experiment with Saccharomyces cerevisiae, less than 3.70; in the experiment with Bacillus subtilis [3], less than 3.70; with Escherichia coli [4] it was less than 3.70.

For `CC(=O)c1ccc(-c2ccc(/C=C3\SC(=S)N(c4ccccc4)C3=O)o2)cc1`, the negative logarithm of the IC50 (pIC50) in experiment [1] was 4.49; in [2], 4.07; in the experiment with Saccharomyces cerevisiae it was less than 3.70; in the experiment with Bacillus subtilis [3], less than 3.70; with Escherichia coli [4], less than 3.70.

`CC1=CC(=O)/C(=C\N2C(=O)/C(=C/c3cccc(O)c3)SC2=S)C(=O)O1`: the pIC50 was less than 4.00 in experiment [1]; less than 4.00 in experiment [2]; less than 3.70 in the experiment on Saccharomyces cerevisiae; less than 3.70 with Bacillus subtilis [3]; less than 3.70 in the experiment on Escherichia coli [4].

With `CCN1C(=O)/C(=C/c2ccc(OC)cc2)SC1=S`, the pIC50 in experiment [1] is less than 4.00; in experiment [2] it was less than 4.00; in the experiment on Saccharomyces cerevisiae, less than 3.70; in the experiment on Bacillus subtilis [3] it was less than 3.70; in the experiment on Escherichia coli [4], less than 3.70.

Consider `CCOc1cc(/C=C2\SC(=S)N(c3ccc(F)cc3)C2=O)ccc1O`, for which the pIC50 in experiment [1] is 3.82; in experiment [2] it was 4.39; in the experiment with Saccharomyces cerevisiae, less than 3.70; in the experiment on Bacillus subtilis [3] it was less than 3.70; with Escherichia coli [4] it was less than 3.70.

As to `O=C1/C(=C\c2cccc(O)c2O)SC(=S)N1Cc1ccco1`, the pIC50 in experiment [1] was 5.28; in experiment [2], less than 4.00; with Saccharomyces cerevisiae, less than 3.70; in the experiment with Bacillus subtilis [3], less than 3.70; in the experiment with Escherichia coli [4], less than 3.70.
